Measurements from ChEMBL document CHEMBL1772980, “Synthesis and evaluation of new furanyl and thiophenyl azoles as antileishmanial agents” (Eur J Med Chem, 2011).
The source made the active and inactive calls. No cut-off for these calls is given here.

Assays:
Leishmania donovani [1] = assay: Antipromastigote activity against Leishmania donovani MHOM/IN/80/Dd8 promastigotes assessed as luciferase activity of viable cells at 20 uM after 72 hrs by luminometry; format: functional; conditions: MHOM/IN/80/Dd8, 72 h
Procedure, shortened: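 Late-log luciferase-transfected promastigotes were seeded at 5 × 10⁵ per well in medium 199 with parallel DMSO dilutions as controls. After incubation, a suspension aliquot was mixed 1:1 with Steady Glo reagent and luminescence read as RLU. Percentage inhibition = (N − n) × 100/N, where N is mean control RLU and n is mean treated RLU.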

Leishmania donovani [2] = assay: Antiamastigote activity against Leishmania donovani MHOM/IN/80/Dd8 amastigotes infected in mouse macrophage after 72 hrs by luciferase reporter gene assay; format: functional, organism-based; conditions: MHOM/IN/80/Dd8, 72 h
Procedure, shortened: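 Mouse J-774A.1 macrophages were seeded at 4 × 10⁴ cells/well in RPMI-1640 with 10% foetal calf serum, 37 °C, CO₂, for 24 h. They were then infected with stationary-phase luciferase-expressing promastigotes at 4 × 10⁵/well. Compounds were added in dilutions starting from 40 and incubated 72 h at 37 °C. Medium was replaced by PBS plus Steady Glo, luminescence read as RLU, and IC50 fitted by four-parameter Hill regression.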

[3] = Cytotoxicity against mouse J774A1 cells assessed as cell viability after 72 hrs by MTT assay; format: cell-based, J774.A1
[4] = Selectivity index, ratio of CC50 for mouse J774A.1 cells to IC50 for Leishmania donovani MHOM/IN/80/Dd8 amastigotes; format: functional
Leishmania donovani [5] = assay: Antiamastigote activity against Leishmania donovani MHOM/IN/80/Dd8 amastigotes infected in mouse macrophage at 40 uM after 72 hrs by luciferase reporter gene assay; format: functional, organism-based

SMILES	inhibition at 20 µM (Leishmania donovani [1]) [%]	IC50 (Leishmania donovani [2]) [µM]	CC50 at 72 h [3] [µM]	Selectivity Index [4]	inhibition (Leishmania donovani [5])
Fc1ccc(COC(CCn2ccnc2)c2cccs2)c(F)c1 (centres undefined)	90.6	7.81	34.4	4.4	
Clc1ccc(COC(Cn2ccnc2)c2ccc(Cl)cc2Cl)c(Cl)c1 (centres undefined) [MICONAZOLE]	100	6	9.93	1.66	
Clc1ccc(Cl)c(COC(CCn2cncn2)c2cccs2)c1 (centres undefined)	97.3				inactive
Clc1ccc(COC(CCn2ccnc2)c2cccs2)c(Cl)c1 (centres undefined)	87.8	5.26	29.7	5.65	
Fc1ccc(F)c(COC(CCn2ccnc2)c2cccs2)c1 (centres undefined)	86.8	7.35	15.1	2.05	
Clc1cccc(COC(CCn2cncn2)c2ccco2)c1 (centres undefined)	97.5	7.36	18.6	3.17	
Fc1ccc(COC(CCn2cncn2)c2ccco2)c(F)c1 (centres undefined)	90.5				inactive
Clc1ccc(COC(CCn2cncn2)c2cccs2)c(Cl)c1 (centres undefined)	97.1				inactive
Fc1ccc(F)c(COC(CCn2ccnc2)c2ccco2)c1 (centres undefined)	99	5.35	30.9	5.77	
CCCCCCCCCCCCCCCCOP(=O)([O-])OCC[N+](C)(C)C [MILTEFOSINE]	99.9	13.4	3.23	0.24	
Clc1cccc(COC(CCn2ccnc2)c2cccs2)c1 (centres undefined)	100	5.14	46	8.93	
Fc1ccc(F)c(COC(CCn2cncn2)c2ccco2)c1 (centres undefined)	98.5				inactive
Clc1ccc(Cl)c(COC(CCn2ccnc2)c2cccs2)c1 (centres undefined)	85.9	6.75	18	2.66	
Clc1cccc(COC(CCn2cncn2)c2cccs2)c1 (centres undefined)	80.6	8.04	15.6	1.93	
Clc1ccc(Cl)c(COC(CCn2cncn2)c2ccco2)c1 (centres undefined)	94.5	9.39	28.9	3.08	
Clc1ccc(COC(CCn2ccnc2)c2ccco2)c(Cl)c1 (centres undefined)	91.8	5.15	56.2	10.9	
Clc1ccc(COC(CCn2cncn2)c2ccco2)c(Cl)c1 (centres undefined)	97.8				inactive
Clc1cccc(COC(CCn2ccnc2)c2ccco2)c1 (centres undefined)	100	3.04	60.2	19.8	
Fc1ccc(F)c(COC(CCn2cncn2)c2cccs2)c1 (centres undefined)	94.8				inactive
Fc1ccc(COC(CCn2ccnc2)c2ccco2)c(F)c1 (centres undefined)	95.5	4.2	28.8	6.86	
Clc1ccc(Cl)c(COC(CCn2ccnc2)c2ccco2)c1 (centres undefined)	96	4.03	37.6	7.15	
Fc1ccc(COC(CCn2cncn2)c2cccs2)c(F)c1 (centres undefined)	92				inactive
